The text below walks through data of ChEMBL document CHEMBL1153264, “(1,2,3-Triazol-4-yl)benzenamines: synthesis and activity against VEGF receptors 1 and 2” (Bioorg Med Chem Lett, 2009).

Assay [1] concerns the target Fibroblast growth factor receptor 1 (Homo sapiens) (UniProt P11362). Nature of the assay: Inhibition of FGFR1 at 10 uM.
Assay [2] is described as follows: Inhibition of Bcr-Abl T315 mutant at 10 uM.
Assay [3] concerns the target Insulin receptor (Homo sapiens) (UniProt P06213). Nature of the assay: Inhibition of IR at 10 uM.
For assay [4], the target named is T1, Vascular endothelial growth factor receptor 2 (Homo sapiens, UniProt P35968). Nature of the assay: Inhibition of VEGF-induced phosphorylation of VEGFR2 by cell-based ELISA.
Assay [5] concerns the target Serine/threonine-protein kinase PLK1 (Homo sapiens) (UniProt P53350). In words: Inhibition of Plk1 at 10 uM.
Assay [6] deals with Aurora kinase B (Homo sapiens) (UniProt Q96GD4). In words: Inhibition of Aurora B at 10 uM.
Sequence of Aurora kinase B (Homo sapiens) (Q96GD4 whole entry): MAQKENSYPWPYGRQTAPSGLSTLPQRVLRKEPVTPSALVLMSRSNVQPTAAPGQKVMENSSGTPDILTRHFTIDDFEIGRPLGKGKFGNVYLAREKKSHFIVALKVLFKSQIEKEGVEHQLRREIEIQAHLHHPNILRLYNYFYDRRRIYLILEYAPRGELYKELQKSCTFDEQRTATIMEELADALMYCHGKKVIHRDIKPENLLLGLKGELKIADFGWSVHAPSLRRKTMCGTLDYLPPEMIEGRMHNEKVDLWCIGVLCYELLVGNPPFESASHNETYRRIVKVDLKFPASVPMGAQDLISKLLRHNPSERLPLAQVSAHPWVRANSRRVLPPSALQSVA
Assay [7] in a line: Inhibition of PKA at 10 uM.
For assay [8], the target named is Macrophage-stimulating protein receptor (Homo sapiens) (UniProt Q04912). Nature of the assay: Inhibition of Ron at 10 uM.
Sequence of Macrophage-stimulating protein receptor (Homo sapiens) (Q04912 25-304 limits assumed): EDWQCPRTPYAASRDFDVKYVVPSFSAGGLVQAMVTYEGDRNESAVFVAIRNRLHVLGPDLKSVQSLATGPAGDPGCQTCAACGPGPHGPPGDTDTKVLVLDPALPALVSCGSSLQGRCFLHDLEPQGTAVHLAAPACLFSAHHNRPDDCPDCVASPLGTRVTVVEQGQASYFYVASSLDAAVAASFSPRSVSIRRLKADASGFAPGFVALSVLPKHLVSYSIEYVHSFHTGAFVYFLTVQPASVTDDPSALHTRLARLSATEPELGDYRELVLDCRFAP
Sequence of Macrophage-stimulating protein receptor (Homo sapiens) (Q04912 310-1400 limits assumed): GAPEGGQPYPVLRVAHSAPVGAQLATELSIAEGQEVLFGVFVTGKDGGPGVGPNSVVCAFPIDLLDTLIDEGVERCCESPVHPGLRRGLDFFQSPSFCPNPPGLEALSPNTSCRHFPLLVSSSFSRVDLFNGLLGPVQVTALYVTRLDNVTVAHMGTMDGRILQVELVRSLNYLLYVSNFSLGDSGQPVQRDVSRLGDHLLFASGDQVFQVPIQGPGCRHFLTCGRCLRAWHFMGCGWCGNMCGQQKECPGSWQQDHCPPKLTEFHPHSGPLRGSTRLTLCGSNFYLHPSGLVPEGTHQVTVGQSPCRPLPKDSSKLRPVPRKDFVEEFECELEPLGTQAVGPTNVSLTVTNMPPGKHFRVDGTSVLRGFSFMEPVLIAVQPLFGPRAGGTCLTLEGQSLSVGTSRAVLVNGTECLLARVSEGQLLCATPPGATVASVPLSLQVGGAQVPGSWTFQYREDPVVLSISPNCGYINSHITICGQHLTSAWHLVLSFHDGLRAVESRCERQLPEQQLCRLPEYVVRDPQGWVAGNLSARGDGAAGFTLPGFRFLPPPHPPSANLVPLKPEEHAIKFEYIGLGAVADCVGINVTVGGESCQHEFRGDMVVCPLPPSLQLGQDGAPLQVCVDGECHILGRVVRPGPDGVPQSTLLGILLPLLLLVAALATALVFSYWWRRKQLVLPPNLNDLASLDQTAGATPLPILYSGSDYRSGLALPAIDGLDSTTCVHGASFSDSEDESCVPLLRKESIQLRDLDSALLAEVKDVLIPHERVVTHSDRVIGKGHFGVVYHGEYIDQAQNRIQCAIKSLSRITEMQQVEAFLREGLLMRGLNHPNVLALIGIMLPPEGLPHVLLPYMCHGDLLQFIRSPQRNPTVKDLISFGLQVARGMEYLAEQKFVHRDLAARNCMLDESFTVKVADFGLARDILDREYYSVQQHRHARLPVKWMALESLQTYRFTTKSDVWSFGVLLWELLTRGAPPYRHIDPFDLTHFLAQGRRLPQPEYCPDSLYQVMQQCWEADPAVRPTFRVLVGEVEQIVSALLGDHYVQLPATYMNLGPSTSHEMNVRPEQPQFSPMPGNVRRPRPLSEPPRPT
Assay [9] deals with Bcr/Abl fusion protein (Homo sapiens) (UniProt P00519+P11274). Nature of the assay: Inhibition of Bcr-Abl at 10 uM. The class given is protein assay.
Assay [10] deals with Receptor-type tyrosine-protein kinase FLT3 (Homo sapiens) (UniProt P36888). In words: Inhibition of Flt3 at 10 uM.
Sequence of Receptor-type tyrosine-protein kinase FLT3 (Homo sapiens) (P36888 whole entry): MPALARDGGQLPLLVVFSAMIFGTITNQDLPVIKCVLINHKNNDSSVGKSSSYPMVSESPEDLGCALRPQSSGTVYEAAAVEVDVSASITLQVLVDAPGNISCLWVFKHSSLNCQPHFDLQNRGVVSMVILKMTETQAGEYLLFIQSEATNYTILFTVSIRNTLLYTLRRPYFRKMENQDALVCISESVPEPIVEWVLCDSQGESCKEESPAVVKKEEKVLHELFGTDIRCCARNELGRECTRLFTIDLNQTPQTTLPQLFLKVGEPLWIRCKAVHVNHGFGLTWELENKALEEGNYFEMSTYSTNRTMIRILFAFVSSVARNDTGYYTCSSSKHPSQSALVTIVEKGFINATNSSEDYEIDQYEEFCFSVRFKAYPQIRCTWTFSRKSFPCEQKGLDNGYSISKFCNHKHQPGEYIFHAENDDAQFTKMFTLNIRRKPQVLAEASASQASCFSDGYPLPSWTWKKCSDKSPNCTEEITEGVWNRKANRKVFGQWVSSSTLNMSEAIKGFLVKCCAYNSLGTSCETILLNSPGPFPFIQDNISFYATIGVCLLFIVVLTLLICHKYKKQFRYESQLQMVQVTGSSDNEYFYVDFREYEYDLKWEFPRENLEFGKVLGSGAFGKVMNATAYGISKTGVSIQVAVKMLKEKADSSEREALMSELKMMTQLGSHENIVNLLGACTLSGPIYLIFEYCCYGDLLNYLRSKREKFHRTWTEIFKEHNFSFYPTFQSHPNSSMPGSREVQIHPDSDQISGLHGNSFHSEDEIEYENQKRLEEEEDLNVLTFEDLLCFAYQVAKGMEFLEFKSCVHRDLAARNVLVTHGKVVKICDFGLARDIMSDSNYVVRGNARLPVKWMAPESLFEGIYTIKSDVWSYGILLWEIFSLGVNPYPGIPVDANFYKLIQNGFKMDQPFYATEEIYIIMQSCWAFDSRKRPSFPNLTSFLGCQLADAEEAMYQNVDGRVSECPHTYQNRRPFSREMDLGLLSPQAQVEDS
For assay [11], the target named is T1, Vascular endothelial growth factor receptor 2. In words: Inhibition of VEGFR2 by HTRF assay in presence of 2 uM ATP. In outline:
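HTRF kinase assay with KDR enzyme (3–4 ng) and biotinylated pGAT substrate. ATP added to start, 45 min at RT. Stopped with EDTA/KF buffer plus Eu-cryptate anti-phosphotyrosine antibody, 2 h RT, then HTRF read. IC50 from 10-point log concentration curves, mean of at least two duplicate runs.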
(TR-FRET usually uses a lanthanide donor and a delayed reading to cut background.)

Assay [12] deals with T2, Aurora kinase A (Homo sapiens) (UniProt O14965).
T2 sequence (whole entry): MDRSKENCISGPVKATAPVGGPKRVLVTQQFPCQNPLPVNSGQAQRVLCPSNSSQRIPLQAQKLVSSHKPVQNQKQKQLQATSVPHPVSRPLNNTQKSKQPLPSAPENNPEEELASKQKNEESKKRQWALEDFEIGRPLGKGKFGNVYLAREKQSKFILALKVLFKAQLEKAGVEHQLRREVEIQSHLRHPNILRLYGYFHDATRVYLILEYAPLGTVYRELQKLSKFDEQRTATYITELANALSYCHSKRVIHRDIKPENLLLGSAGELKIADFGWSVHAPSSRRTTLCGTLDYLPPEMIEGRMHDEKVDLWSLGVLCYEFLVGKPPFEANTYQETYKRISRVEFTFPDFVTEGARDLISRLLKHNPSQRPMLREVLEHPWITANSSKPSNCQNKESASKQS
In words: Inhibition of Aurora A at 10 uM.

Assay [13] deals with Receptor tyrosine-protein kinase erbB-2 (Homo sapiens) (UniProt P04626). In words: Inhibition of ErbB2 at 10 uM.
Sequence of Receptor tyrosine-protein kinase erbB-2 (Homo sapiens) (P04626 whole entry): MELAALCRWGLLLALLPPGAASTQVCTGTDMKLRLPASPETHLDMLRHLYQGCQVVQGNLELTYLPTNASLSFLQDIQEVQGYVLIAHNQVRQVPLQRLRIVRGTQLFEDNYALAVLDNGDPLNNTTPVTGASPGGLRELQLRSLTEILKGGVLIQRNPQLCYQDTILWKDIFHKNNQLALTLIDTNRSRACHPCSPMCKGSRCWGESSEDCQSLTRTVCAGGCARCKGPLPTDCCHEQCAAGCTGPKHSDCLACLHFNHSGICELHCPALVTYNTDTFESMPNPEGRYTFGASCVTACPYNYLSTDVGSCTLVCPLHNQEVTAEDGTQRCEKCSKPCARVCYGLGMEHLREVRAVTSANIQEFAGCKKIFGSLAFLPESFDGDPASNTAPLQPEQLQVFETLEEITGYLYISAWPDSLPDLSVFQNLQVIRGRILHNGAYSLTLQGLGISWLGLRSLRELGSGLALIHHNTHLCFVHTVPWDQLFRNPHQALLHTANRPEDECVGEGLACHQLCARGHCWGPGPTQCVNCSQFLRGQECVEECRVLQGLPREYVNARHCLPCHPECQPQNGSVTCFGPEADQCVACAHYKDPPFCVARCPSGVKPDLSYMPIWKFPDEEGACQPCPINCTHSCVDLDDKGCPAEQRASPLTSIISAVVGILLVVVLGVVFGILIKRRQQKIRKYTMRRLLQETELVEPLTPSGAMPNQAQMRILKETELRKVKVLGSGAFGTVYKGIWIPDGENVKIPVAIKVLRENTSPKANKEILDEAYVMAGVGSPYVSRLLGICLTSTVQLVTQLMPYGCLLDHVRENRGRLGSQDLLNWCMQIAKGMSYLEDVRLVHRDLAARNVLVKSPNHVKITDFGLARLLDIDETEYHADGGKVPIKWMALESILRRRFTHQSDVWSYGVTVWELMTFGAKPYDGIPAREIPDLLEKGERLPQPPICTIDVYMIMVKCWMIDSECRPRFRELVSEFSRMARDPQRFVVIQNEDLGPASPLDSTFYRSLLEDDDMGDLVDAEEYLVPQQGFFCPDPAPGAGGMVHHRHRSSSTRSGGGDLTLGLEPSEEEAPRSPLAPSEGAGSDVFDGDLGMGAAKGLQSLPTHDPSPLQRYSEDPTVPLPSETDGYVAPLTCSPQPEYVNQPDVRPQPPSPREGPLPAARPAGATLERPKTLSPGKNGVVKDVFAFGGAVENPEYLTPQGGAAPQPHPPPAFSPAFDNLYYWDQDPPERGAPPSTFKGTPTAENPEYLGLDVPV
In assay [14] the target is Cyclin-dependent kinase 1 (Homo sapiens) (UniProt P06493). Nature of the assay: Inhibition of Cdk1 at 10 uM.
Sequence of Cyclin-dependent kinase 1 (Homo sapiens) (P06493 whole entry, looked up): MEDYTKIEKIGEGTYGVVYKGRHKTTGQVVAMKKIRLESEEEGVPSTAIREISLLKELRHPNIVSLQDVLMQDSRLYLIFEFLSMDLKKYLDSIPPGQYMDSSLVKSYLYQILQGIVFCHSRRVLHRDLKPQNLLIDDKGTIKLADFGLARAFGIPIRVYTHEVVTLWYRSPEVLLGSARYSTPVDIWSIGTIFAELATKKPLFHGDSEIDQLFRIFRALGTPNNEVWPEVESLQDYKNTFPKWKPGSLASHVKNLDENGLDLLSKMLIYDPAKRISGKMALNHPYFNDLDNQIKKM
In assay [15] the target is Hepatocyte growth factor receptor (Homo sapiens) (UniProt P08581). Nature of the assay: Inhibition of c-Met at 10 uM.
Assay [16] concerns the target Proto-oncogene tyrosine-protein kinase Src (Homo sapiens) (UniProt P12931). Nature of the assay: Inhibition of Src at 10 uM.
In assay [17] the target is Vascular endothelial growth factor receptor 1 (Homo sapiens, UniProt P17948). In words: Inhibition of VEGFR1 by HTRF assay.
Assay [18] has as its target Epidermal growth factor receptor (Homo sapiens) (UniProt P00533). In words: Inhibition of EGFR at 10 uM.
Assay [19] has as its target Cyclin-dependent kinase 2 (Homo sapiens) (UniProt P24941). Nature of the assay: Inhibition of Cdk2 at 10 uM.
Assay [20] deals with Insulin-like growth factor 1 receptor (Homo sapiens) (UniProt P08069). In words: Inhibition of IGF1R at 10 uM.
The target in assay [21] is Glycogen synthase kinase-3 beta (Homo sapiens) (UniProt P49841). In words: Inhibition of GSK3-beta at 10 uM.

SMILES strings stand for the structures. pIC50: −log10 of the molar value. The source made the active and inactive calls. The calls are words filed in the database; no cut-off is given here. A value given as a limit tells only on which side of the number the result lay.

Sequence of Fibroblast growth factor receptor 1 (Homo sapiens) (P11362 22-822 limits assumed): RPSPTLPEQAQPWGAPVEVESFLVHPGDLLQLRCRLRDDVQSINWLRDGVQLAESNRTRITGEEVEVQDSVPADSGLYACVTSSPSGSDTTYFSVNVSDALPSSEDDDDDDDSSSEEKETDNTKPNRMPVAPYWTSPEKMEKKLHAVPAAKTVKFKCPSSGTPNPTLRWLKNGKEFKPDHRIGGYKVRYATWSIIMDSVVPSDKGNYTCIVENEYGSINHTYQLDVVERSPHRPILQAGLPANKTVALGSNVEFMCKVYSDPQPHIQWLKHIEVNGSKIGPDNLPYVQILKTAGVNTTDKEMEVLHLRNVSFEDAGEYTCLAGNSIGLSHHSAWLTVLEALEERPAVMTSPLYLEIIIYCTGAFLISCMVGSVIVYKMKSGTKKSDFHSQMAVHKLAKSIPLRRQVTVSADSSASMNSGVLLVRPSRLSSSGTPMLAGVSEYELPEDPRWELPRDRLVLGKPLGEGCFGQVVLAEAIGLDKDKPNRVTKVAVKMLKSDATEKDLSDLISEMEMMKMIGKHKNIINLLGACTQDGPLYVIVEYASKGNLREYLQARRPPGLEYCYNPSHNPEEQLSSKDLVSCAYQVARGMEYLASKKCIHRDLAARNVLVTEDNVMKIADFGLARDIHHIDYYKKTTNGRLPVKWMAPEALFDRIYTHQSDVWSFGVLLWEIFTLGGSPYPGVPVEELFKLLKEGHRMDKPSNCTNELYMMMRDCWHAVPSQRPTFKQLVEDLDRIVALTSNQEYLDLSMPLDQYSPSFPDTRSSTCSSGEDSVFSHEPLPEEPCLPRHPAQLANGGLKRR

In the case of `FC(F)(F)c1cccc(-n2cc(-c3ccccc3NCc3ccnc4ccccc34)nn2)c1`, the inhibition in assay [1], in [2], in [3], in assay [5], in assay [6] and in [7] was below 30% each time. The inhibition in assay [8], in assay [9], in assay [10], in [12], in [13] and in [14] was below 30% in each case. For the same molecule, the inhibition in assay [15], in [16], in assay [18], in [19], in assay [20] and in [21] was below 30% each time. For the same molecule, the values for the pIC50 in assay [4], in [11] and in assay [17] were 6.51, 6.80 and 6.68, respectively.
Consider `O=C(Nc1ccc(C(F)(F)F)cc1)c1[nH]nnc1NCc1ccncc1`, for which the pIC50 in assay [11] and in assay [17] was below 5.00 in each case.
Turning to `FC(F)(F)c1cccc(-n2cc(-c3ccccc3NCc3ccccn3)nn2)c1`, the inhibition in [1], in [2], in [3], in [5], in assay [6] and in [7] was below 30% in each case. Moreover, the inhibition in assay [8], in assay [9], in assay [10], in [12], in [13] and in assay [14] was below 30% each time. Moreover, the inhibition in assay [15], in assay [16], in assay [18], in assay [19], in assay [20] and in assay [21] was below 30% each time. Also, the pIC50 in [4], in assay [11] and in assay [17] was below 5.00 each time.
Regarding `FC(F)(F)c1ccc(-n2cc(-c3ccccc3NCc3ccncc3)nn2)cc1Cl`, the inhibition in assay [1], in assay [2], in [3], in assay [5], in assay [6] and in assay [7] was below 30% throughout. Besides, the inhibition in [8], in assay [9], in assay [10], in assay [12], in [13] and in [14] was below 30% each time. Also, the inhibition in assay [15], in [16], in [18], in assay [19], in assay [20] and in assay [21] was below 30% in each case. Also, the pIC50 is 5.53 in assay [4], 6.03 in assay [11] and 5.95 in assay [17].
Regarding `CC(C)(C)c1cccc(-n2cc(-c3ccccc3NCc3ccncc3)nn2)c1`, the inhibition in assay [1], in assay [2], in assay [3], in [5], in assay [6] and in [7] was below 30% throughout. The inhibition in [8], in assay [9], in [10], in assay [12], in [13] and in [14] was below 30% throughout. Also, the inhibition in [15], in [16], in [18], in [19], in assay [20] and in assay [21] was below 30% each time. Moreover, the negative-log IC50 (pIC50) was 6.48 in assay [4], 6.57 in assay [11] and 6.60 in [17].
Consider `Clc1cccc(-n2cc(-c3ccccc3NCc3ccnc4ccccc34)nn2)c1`, for which the inhibition in [1], in assay [2], in assay [3], in [5], in assay [6] and in [7] was below 30% in each case. For the same molecule, the inhibition in assay [8], in assay [9], in assay [10], in assay [12], in assay [13] and in [14] was below 30% throughout. Moreover, the inhibition in assay [15], in assay [16], in [18], in [19], in assay [20] and in assay [21] was below 30% throughout. The negative logarithm of the IC50 (pIC50) in assay [4] is 6.57; in assay [11] it was 6.72; in assay [17], 6.77.
On to `Clc1cccc(-n2cc(-c3ccccc3NCc3ccccn3)nn2)c1`, for which the inhibition in assay [1], in assay [2], in [3], in [5], in assay [6] and in assay [7] was below 30% throughout. For the same molecule, the inhibition in assay [8], in assay [9], in assay [10], in assay [12], in assay [13] and in [14] was below 30% in each case. Besides, the inhibition in [15], in assay [16], in assay [18], in [19], in assay [20] and in assay [21] was below 30% each time. The pIC50 in [4], in [11] and in assay [17] was below 5.00 each time.
In the case of `c1ccc(-c2cn(-c3ccc4ccccc4n3)nn2)c(NCc2ccncc2)c1`, the inhibition in assay [1], in [2], in assay [3], in assay [5], in [6] and in assay [7] was below 30% each time. The inhibition in assay [8], in [9], in assay [10], in [12], in [13] and in assay [14] was below 30% each time. In addition, the inhibition in assay [15], in assay [16], in assay [18], in assay [19], in assay [20] and in assay [21] was below 30% each time. Besides, the values for the pIC50 in assay [4], in assay [11] and in assay [17] were 5.92, 6.11 and 6.19, respectively.
Consider `O=C(Nc1ccc(Cl)cc1)c1nn[nH]c1NCc1ccncc1`, for which the pIC50 in assay [11] and in assay [17] was below 5.00 in each case.
With `O=C(Nc1cccc(C(F)(F)F)c1)c1nn[nH]c1NCc1ccncc1`, the outcome in assay [4] was inactive. Further, in [11], the pIC50 was 5.30.
Regarding `Fc1ccc(CNc2ccccc2-c2cn(-c3cccc(Cl)c3)nn2)cc1F`, the inhibition in assay [1], in assay [2], in assay [3], in assay [5], in assay [6] and in assay [7] was below 30% in each case. Moreover, the inhibition in assay [8], in assay [9], in assay [10], in assay [12], in [13] and in assay [14] was below 30% throughout. For the same molecule, the inhibition in [15], in assay [16], in assay [18], in [19], in assay [20] and in assay [21] was below 30% in each case.
Take `O=C(Nc1cccc(Cl)c1)c1nn[nH]c1NCc1ccncc1`: the outcome in [4] was inactive. In addition, the negative-log IC50 (pIC50) in assay [11] is 5.30.

Broadly, the inhibition is the drop in the measured response relative to a control, in per cent. A word on the pIC50: it is the IC50 on a negative log10 scale, so that one unit is a factor of ten.
